From ChEMBL document CHEMBL3734698, “1H-Pyrazolo[3,4-g]hexahydro-isoquinolines as potent GR antagonists with reduced hERG inhibition and an improved pharmacokinetic profile” (Bioorg Med Chem Lett, 2015)
Active and inactive are the calls of the source. No cut-off for these calls is given here.

Target: T1, Glucocorticoid receptor (Rattus norvegicus, UniProt P06536)
T1 sequence (P06536 whole entry): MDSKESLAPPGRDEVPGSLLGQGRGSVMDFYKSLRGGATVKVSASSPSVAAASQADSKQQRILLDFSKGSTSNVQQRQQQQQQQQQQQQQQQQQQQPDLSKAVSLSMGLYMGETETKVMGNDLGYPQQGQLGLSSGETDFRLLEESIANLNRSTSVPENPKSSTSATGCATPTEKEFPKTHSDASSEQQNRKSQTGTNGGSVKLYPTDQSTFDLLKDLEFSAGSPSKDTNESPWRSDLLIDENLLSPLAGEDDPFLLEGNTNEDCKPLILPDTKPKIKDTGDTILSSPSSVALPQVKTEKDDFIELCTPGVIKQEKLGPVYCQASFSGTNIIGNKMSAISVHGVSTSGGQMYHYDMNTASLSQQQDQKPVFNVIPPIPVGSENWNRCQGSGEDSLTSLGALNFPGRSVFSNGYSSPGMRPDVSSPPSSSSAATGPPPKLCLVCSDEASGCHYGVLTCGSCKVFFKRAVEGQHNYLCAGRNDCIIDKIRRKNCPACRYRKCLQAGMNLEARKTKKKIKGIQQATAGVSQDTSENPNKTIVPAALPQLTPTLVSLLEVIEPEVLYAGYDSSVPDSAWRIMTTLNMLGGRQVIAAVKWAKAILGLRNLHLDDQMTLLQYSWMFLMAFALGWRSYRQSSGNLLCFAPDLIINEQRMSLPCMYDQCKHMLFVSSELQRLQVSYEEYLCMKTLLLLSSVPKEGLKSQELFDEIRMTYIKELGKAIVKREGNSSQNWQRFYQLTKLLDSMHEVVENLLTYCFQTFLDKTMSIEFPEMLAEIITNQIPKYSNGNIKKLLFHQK
Test: Agonist activity at glucocorticoid receptor in rat primary hepatocytes assessed as inhibition of glucocorticoid-induced TAT activity
Assay type: cell-based, Hepatocyte
Conditions: not given

SMILES	EC50
O=C(c1ccccn1)[C@]12Cc3cnn(-c4ccc(F)cc4)c3C=C1CCN(S(=O)(=O)c1ccc(C(F)(F)F)cc1)C2 [DAZUCORILANT]	280 nM

Target: T2, Glucocorticoid receptor (Rattus norvegicus) (UniProt P06536)
T2 sequence (whole entry): T1 sequence (P06536 whole entry)
Test: Antagonist activity at glucocorticoid receptor in rat primary hepatocytes assessed as inhibition of glucocorticoid-induced TAT activity relative to control
Assay type: cell-based
Conditions: Hepatocyte
In short: (§1)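 Glucocorticoid receptor antagonism was measured as blockade of dexamethasone-induced tyrosine amino transferase (TAT) activity. Cells were rat H4IIEC3 cells or primary hepatocytes from rat or cynomolgus monkey, as the line specifies.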

SMILES	Imax
O=C(c1ccccn1)[C@]12Cc3cnn(-c4ccc(F)cc4)c3C=C1CCN(S(=O)(=O)c1ccc(C(F)(F)F)cc1)C2 [DAZUCORILANT]	62%

Target: T2, Glucocorticoid receptor (Rattus norvegicus)
Test: Agonist activity at glucocorticoid receptor in rat primary hepatocytes assessed as inhibition of glucocorticoid-induced TAT activity relative to control
Assay type: cell-based
Conditions: Hepatocyte

SMILES	Emax
O=C(c1ccccn1)[C@]12Cc3cnn(-c4ccc(F)cc4)c3C=C1CCN(S(=O)(=O)c1ccc(C(F)(F)F)cc1)C2 [DAZUCORILANT]	51%

Target: T3, hERG (KCNH2) (Homo sapiens, UniProt Q12809)
Test: Inhibition of human ERG at 10 uM by patch clamp technique
Conditions: not given

T3 sequence (Q12809 whole entry): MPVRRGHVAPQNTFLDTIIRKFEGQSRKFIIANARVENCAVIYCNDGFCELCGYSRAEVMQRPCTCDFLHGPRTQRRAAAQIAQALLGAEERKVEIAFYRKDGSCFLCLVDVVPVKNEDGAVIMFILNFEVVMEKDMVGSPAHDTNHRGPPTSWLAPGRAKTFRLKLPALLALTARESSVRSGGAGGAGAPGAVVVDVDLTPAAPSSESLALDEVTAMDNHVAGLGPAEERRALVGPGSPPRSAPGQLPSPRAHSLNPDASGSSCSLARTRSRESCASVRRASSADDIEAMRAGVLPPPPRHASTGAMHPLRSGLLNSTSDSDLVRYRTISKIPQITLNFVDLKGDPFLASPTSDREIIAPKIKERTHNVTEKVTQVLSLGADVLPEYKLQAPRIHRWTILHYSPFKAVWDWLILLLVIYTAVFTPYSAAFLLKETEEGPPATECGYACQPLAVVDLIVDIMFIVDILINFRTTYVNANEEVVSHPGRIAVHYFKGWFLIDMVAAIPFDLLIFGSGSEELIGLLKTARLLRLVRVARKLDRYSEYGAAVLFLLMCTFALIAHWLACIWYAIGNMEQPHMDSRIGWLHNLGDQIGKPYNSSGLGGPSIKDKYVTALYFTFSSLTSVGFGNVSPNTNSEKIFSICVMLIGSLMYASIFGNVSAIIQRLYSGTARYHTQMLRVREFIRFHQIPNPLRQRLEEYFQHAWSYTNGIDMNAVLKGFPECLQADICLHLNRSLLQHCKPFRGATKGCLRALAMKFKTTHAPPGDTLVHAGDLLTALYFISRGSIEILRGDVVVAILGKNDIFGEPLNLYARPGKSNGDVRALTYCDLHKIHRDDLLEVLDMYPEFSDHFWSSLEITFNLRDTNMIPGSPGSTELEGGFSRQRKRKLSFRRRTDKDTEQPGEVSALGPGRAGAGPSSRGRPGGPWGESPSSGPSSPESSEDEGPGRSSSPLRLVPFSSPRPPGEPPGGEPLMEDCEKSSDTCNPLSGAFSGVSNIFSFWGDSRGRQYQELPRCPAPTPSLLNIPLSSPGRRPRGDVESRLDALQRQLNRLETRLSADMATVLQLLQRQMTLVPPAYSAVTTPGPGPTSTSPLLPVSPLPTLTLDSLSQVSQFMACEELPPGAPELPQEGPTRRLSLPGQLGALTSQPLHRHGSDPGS

SMILES	inhibition at 10 µM
O=C(c1ccccn1)[C@]12Cc3cnn(-c4ccc(F)cc4)c3C=C1CCN(S(=O)(=O)c1ccc(F)c(F)c1)C2	35%
COc1cccc(S(=O)(=O)N2CCC3=Cc4c(cnn4-c4ccc(F)cc4)C[C@]3(C(=O)c3ccccn3)C2)c1	36%

System: not listed separately
Test: Oral bioavailability in rat at 5 mg/kg
Assay type: ADME, organism-based
Conditions: in vivo
In short: (§2)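 Rat pharmacokinetics: oral dosing at 5 mg/kg in 10% DMSO in 0.5% aqueous methyl cellulose. Intravenous dosing at 1 mg/kg in 10% DMSO, 45% PEG400 and 45% propylene glycol. Plasma Cmax was taken after the oral dose and clearance after the iv dose, and oral bioavailability was derived.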

SMILES	bioavailability
O=C(c1ccccn1)[C@]12Cc3cnn(-c4ccc(F)cc4)c3C=C1CCN(S(=O)(=O)c1ccc(C(F)(F)F)cc1)C2 [DAZUCORILANT]	31%

System: Hepatocyte
Test: Agonist activity at glucocorticoid receptor in dog primary hepatocytes assessed as […] TAT activity relative to control
Assay type: cell-based
Conditions: Canis lupus familiaris

SMILES	Emax
O=C(c1ccccn1)[C@]12Cc3cnn(-c4ccc(F)cc4)c3C=C1CCN(S(=O)(=O)c1ccc(C(F)(F)F)cc1)C2 [DAZUCORILANT]	110%

Target: T3, hERG (KCNH2)
Test: Inhibition of human ERG at 1 uM by patch clamp technique
Conditions: not given

SMILES	inhibition at 1 µM
O=C(c1ccccn1)[C@]12Cc3cnn(-c4ccc(F)cc4)c3C=C1CCN(S(=O)(=O)c1ccc(F)c(F)c1)C2	10%
COc1cccc(S(=O)(=O)N2CCC3=Cc4c(cnn4-c4ccc(F)cc4)C[C@]3(C(=O)c3ccccn3)C2)c1	24%

System: Rattus norvegicus
Test: Reduction in cortisone-induced glucose level in rat at 30 mg/kg, po bid
Assay type: functional, organism-based
Conditions: not given
In short: (§3)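 Rats received cortisone 30 mg/kg sc once daily for six days. Test agent was given orally twice daily at 30 mg/kg. Glucose and insulin levels were compared with cortisone-only and no-cortisone controls, with mifepristone at the same oral regimen as positive control.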

SMILES	Activity
O=C(c1ccccn1)[C@]12Cc3cnn(-c4ccc(F)cc4)c3C=C1CCN(S(=O)(=O)c1ccc(C(F)(F)F)cc1)C2 [DAZUCORILANT]	Active

System: Rattus norvegicus
Test: Reduction in cortisone-induced insulin level in rat at 30 mg/kg, po bid
Assay type: functional, organism-based
Conditions: not given
In short: as §3

SMILES	Activity
O=C(c1ccccn1)[C@]12Cc3cnn(-c4ccc(F)cc4)c3C=C1CCN(S(=O)(=O)c1ccc(C(F)(F)F)cc1)C2 [DAZUCORILANT]	inactive

System: Rattus norvegicus
Test: Reduction in olanzapine-induced weight gain in rat at 20 mg/kg, po bid administered for 21 days measured from day 4 of compound dosing
Assay type: functional, organism-based
Conditions: not given

SMILES	Activity
O=C(c1ccccn1)[C@]12Cc3cnn(-c4ccc(F)cc4)c3C=C1CCN(S(=O)(=O)c1ccc(C(F)(F)F)cc1)C2 [DAZUCORILANT]	Active

System: not listed separately
Test: Agonist activity at glucocorticoid receptor in dog primary hepatocytes assessed as […] TAT activity
Assay type: cell-based
Conditions: Canis lupus familiaris, Hepatocyte

SMILES	EC50
O=C(c1ccccn1)[C@]12Cc3cnn(-c4ccc(F)cc4)c3C=C1CCN(S(=O)(=O)c1ccc(C(F)(F)F)cc1)C2 [DAZUCORILANT]	1600 nM

System: Hepatocyte
Test: Antagonist activity at glucocorticoid receptor in cynomolgus monkey primary hepatocytes assessed as inhibition of glucocorticoid-induced TAT activity relative to control
Assay type: cell-based
Conditions: Macaca fascicularis
In short: as §1

SMILES	Imax
O=C(c1ccccn1)[C@]12Cc3cnn(-c4ccc(F)cc4)c3C=C1CCN(S(=O)(=O)c1ccc(C(F)(F)F)cc1)C2 [DAZUCORILANT]	100%

Target: not listed separately
Test: Antagonist activity at glucocorticoid receptor in cynomolgus monkey primary hepatocytes assessed as inhibition of glucocorticoid-induced TAT activity
Assay type: cell-based, Macaca fascicularis
Conditions: hepatocyte
In short: as §1

SMILES	Ki
O=C(c1ccccn1)[C@]12Cc3cnn(-c4ccc(F)cc4)c3C=C1CCN(S(=O)(=O)c1ccc(C(F)(F)F)cc1)C2 [DAZUCORILANT]	765 nM

System: not listed separately
Test: Cmax in rat at 5 mg/kg, po
Assay type: ADME, organism-based
Parameters: dose 5 mg/kg, route oral
Conditions: in vivo
In short: as §2

SMILES	Cmax
O=C(c1ccccn1)[C@]12Cc3cnn(-c4ccc(F)cc4)c3C=C1CCN(S(=O)(=O)c1ccc(C(F)(F)F)cc1)C2 [DAZUCORILANT]	375 ng/mL
O=C(c1ccccn1)[C@]12Cc3cnn(-c4ccc(F)cc4)c3C=C1CCN(S(=O)(=O)c1ccc(F)c(F)c1)C2	398 ng/mL

System: not listed separately
Test: Clearance in rat at 1 mg/kg, iv
Assay type: ADME, organism-based
Conditions: in vivo
In short: as §2

SMILES	clearance
O=C(c1ccccn1)[C@]12Cc3cnn(-c4ccc(F)cc4)c3C=C1CCN(S(=O)(=O)c1ccc(C(F)(F)F)cc1)C2 [DAZUCORILANT]	11 mL/min/kg
O=C(c1ccccn1)[C@]12Cc3cnn(-c4ccc(F)cc4)c3C=C1CCN(S(=O)(=O)c1ccc(F)c(F)c1)C2	44 mL/min/kg

Target: T4, Glucocorticoid receptor (Homo sapiens, UniProt P04150)
T4 sequence (P04150 whole entry): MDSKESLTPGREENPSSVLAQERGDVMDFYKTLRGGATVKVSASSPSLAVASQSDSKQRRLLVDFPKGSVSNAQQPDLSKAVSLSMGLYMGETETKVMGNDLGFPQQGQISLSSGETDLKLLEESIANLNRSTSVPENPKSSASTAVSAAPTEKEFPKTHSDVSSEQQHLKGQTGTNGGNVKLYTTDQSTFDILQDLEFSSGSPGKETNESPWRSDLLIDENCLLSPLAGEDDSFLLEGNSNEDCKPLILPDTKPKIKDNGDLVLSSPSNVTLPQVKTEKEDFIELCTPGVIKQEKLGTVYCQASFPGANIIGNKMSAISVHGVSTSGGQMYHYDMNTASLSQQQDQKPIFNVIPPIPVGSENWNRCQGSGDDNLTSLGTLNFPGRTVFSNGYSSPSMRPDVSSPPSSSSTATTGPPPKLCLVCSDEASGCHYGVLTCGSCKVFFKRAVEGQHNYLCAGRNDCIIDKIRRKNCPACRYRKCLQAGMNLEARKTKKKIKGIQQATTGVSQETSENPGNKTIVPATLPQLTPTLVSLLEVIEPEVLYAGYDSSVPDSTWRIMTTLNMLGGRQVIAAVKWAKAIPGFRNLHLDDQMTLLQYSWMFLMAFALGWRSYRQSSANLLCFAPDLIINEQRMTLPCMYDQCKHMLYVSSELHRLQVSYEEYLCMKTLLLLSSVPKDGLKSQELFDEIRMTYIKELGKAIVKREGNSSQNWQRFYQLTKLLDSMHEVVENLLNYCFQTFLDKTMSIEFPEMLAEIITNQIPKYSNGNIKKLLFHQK
Test: Antagonist activity at glucocorticoid receptor in human primary hepatocytes assessed as inhibition of glucocorticoid-induced TAT activity
Assay type: cell-based, Hepatocyte
Conditions: not given
In short: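 Primary human hepatocytes stimulated with dexamethasone to induce tyrosine amino transferase (TAT) activity. Compounds were tested for their ability to block this dexamethasone effect as a measure of GR antagonism. They were also run without dexamethasone to check for TAT induction, a measure of GR agonism. Read-out was TAT activity, reported as K_i.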

SMILES	Ki
O=C(c1ccccn1)[C@]12Cc3cnn(-c4ccc(F)cc4)c3C=C1CCN(S(=O)(=O)c1ccc(C(F)(F)F)cc1)C2 [DAZUCORILANT]	100 nM

Target: T4, Glucocorticoid receptor
Test: Antagonist activity at glucocorticoid receptor in human HepG2 cells assessed as inhibition of glucocorticoid-induced TAT activity after 24 hrs
Assay type: cell-based
Conditions: not given

SMILES	Ki
O=C(c1ccccn1)[C@]12Cc3cnn(-c4ccc(F)cc4)c3C=C1CCN(S(=O)(=O)c1ccc(F)c(F)c1)C2	7.5 nM
COc1cccc(S(=O)(=O)N2CCC3=Cc4c(cnn4-c4ccc(F)cc4)C[C@]3(C(=O)c3ccccn3)C2)c1	11.4 nM

Target: T1, Glucocorticoid receptor
Test: Antagonist activity at glucocorticoid receptor in rat primary hepatocytes assessed as inhibition of glucocorticoid-induced TAT activity
Assay type: cell-based, Hepatocyte
Conditions: not given
In short: as §1

SMILES	Ki
O=C(c1ccccn1)[C@]12Cc3cnn(-c4ccc(F)cc4)c3C=C1CCN(S(=O)(=O)c1ccc(C(F)(F)F)cc1)C2 [DAZUCORILANT]	13 nM

Target: Voltage-gated inwardly rectifying potassium channel KCNH2 (Homo sapiens, UniProt Q12809)
Test: Inhibition of human ERG by patch clamp technique
Conditions: not given

Chain of Voltage-gated inwardly rectifying potassium channel KCNH2 (Q12809 whole entry): as the sequence (Q12809 whole entry) above

SMILES	IC50
O=C(c1ccccn1)[C@]12Cc3cnn(-c4ccc(F)cc4)c3C=C1CCN(S(=O)(=O)c1ccc(C(F)(F)F)cc1)C2 [DAZUCORILANT]	5000 nM
COc1cccc(S(=O)(=O)N2CCC3=Cc4c(cnn4-c4ccc(F)cc4)C[C@]3(C(=O)c3ccccn3)C2)c1	> 19000 nM

Target: T4, Glucocorticoid receptor
Test: Binding affinity to human recombinant glucocorticoid receptor by fluorescence polarization assay
Conditions: not given

SMILES	Ki
O=C(c1ccccn1)[C@]12Cc3cnn(-c4ccc(F)cc4)c3C=C1CCN(S(=O)(=O)c1ccc(C(F)(F)F)cc1)C2 [DAZUCORILANT]	0.16 nM
O=C(c1ccccn1)[C@]12Cc3cnn(-c4ccc(F)cc4)c3C=C1CCN(S(=O)(=O)c1ccc(F)c(F)c1)C2	0.22 nM
COc1cccc(S(=O)(=O)N2CCC3=Cc4c(cnn4-c4ccc(F)cc4)C[C@]3(C(=O)c3ccccn3)C2)c1	0.19 nM
